According to PMC12034913 (Journal of Clinical Pharmacology, 2024):

Legend:
[1] = cited from earlier work
[2] = proposed threshold; cited from earlier work
[3] = Open-label drug–drug interaction study: dasatinib plasma pharmacokinetics; format: in vivo, human
Procedure, shortened: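 Healthy fasted volunteers (N = 18). Test compound given as a 100 mg IR tablet orally with ~240 mL water on day 1 alone and on day 6 after 40 mg delayed-release PPI QD on evenings of days 2–5. Fasted ≥10 h before and 4 h after dose. K2EDTA plasma was analysed by LC-MS/MS (LLOQ 0.75 ng/mL). PK was non-compartmental, with day 6/day 1 geometric mean ratios and 90% CI from ANOVA on ln-values.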

[4] = omeprazole 40 mg at steady state, 10 h before crystalline dasatinib 100 mg

Cc1nc(Nc2ncc(C(=O)Nc3c(C)cccc3Cl)s2)cc(N2CCN(CCO)CC2)n1 [Crystalline Dasatinib, dasatinib]
effect on dasatinib plasma exposure ([1]; antacid administered 2 h prior to crystalline dasatinib): unaffected
reduction in absorption and bioavailability of dasatinib with PPIs ([1]; experimental setting controlled for gastric pH above 4): ≤ 80%
Cmax threshold for achieving MMR [2]: 69.2 ng/mL
extrapolated area in the plasma concentration–time profile (mean ± SD) ([3]; crystalline dasatinib formulation administered alone): 2.7%
reduction in dasatinib plasma exposure ([3]; dosing interval of 10 h between PPI and crystalline dasatinib): ~90%
AUC(0-t) ([3]; human, plasma, oral, 100 mg): 735 ng·h/mL
Cmax ([3]; human, plasma, oral, 100 mg): 195 ng/mL
AUC(0-t) ([3]; human, plasma, po, 100 mg): 798 ± 274 ng·h/mL
Cmax ([3]; human, plasma, po, 100 mg): 225 ± 105 ng/mL
half-life ([3]; human, plasma, po, 100 mg): 5.7 ± 1.5 h
mean reduction of Cmax by omeprazole comedication [3, 4]: 96%
reduction of AUC0-24 by omeprazole comedication [3, 4]: 89%
reduction of GI absorption and bioavailability ([3]; omeprazole at steady state dosed in the evening 10 h prior to crystalline dasatinib): about 90%
Cmax ratio Test/Control (geometric means) ([3]; test = with omeprazole, control = crystalline dasatinib alone, 90% CI 2.73-4.96): 3.7%
AUC0-24 ratio Test/Control (geometric means) ([3]; test = with omeprazole, control = crystalline dasatinib alone, 90% CI 9.13-14.59): 11.5%
